From ChEMBL document CHEMBL1131318, “Synthesis and evaluation of compounds that facilitate the gastrointestinal absorption of heparin” (J Med Chem, 1998)

Tests used:
[1] = Mean peak APTT value was evaluated on rats by intracolonic instillation of a 25% aqueous propylene glycol solution of heparin (25 mg/kg) and compound (50 mg/kg).; assay type: functional, Rattus norvegicus
[2] = HPLC capacity factor (k') (artificial membrane chromatography); assay type: ADME
How it was run: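 Immobilized artificial membrane (IAM) column; mobile phase 10 mM sodium phosphate pH 6.4 in 25% aqueous propylene glycol, 2 mL/min. Samples at 100 µg/mL in mobile phase, UV detection 220 nm, KI as void marker. k' of each compound divided by mean k' of a reference standard injected before and after each set of five compounds; reported as relative k' (log for comparisons).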

Compound	Mean peak APTT [1]	Log relative k' [2]
O=C(O)CCCCCNC(=O)c1ccc(Cl)cc1O	40	0.26
O=C(O)CCCCCCCNC(=O)c1cccc(O)c1	23	0
O=C(O)CCCCCCCNC(=O)c1ccc(Cl)cc1	37	0.65
O=C(O)CCCCCCCCNC(=O)C/C=C/c1ccccc1	140	0.69
O=C(O)CCCCCCCNC(=O)c1cc(I)ccc1O	32	1.72
O=C(O)CCCCCCCNC(=O)c1cccnc1Cl	30	-0.53
O=C(O)CCCCCCCCCCNC(=O)c1ccc2ccccc2c1O	26	> 2.5
O=C(O)CCCCCCCNC(=O)c1c(F)cccc1Cl	23	0.23
O=C(O)CCCCCCCNC(=O)c1ccccc1	21	0.09
O=C(O)CCCCCCCNC(=O)c1cc2ccccc2cc1O	71	1.7
O=C(O)CCCCCCCNC(=O)C/C=C/c1ccccc1	73	0.7
O=C(O)CCCCCCCNC(=O)c1cc2ccccc2oc1=O	34	0.81
O=C(O)CCCCCCCNC(=O)c1ccc(O)cc1	27	-0.04
O=C(O)CCCCCCCNC(=O)c1ccc(I)cc1	23	0.97
O=C(O)CCCNC(=O)c1ccccc1O	25	-0.41
Cc1ccc(C(=O)NCCCCCCCC(=O)O)c(O)c1	37	1.05
O=C(O)CCCCCCCNC(=O)c1ccc(O)cc1O	37	0.65
O=C(O)CCCCCCCNC(=O)c1ccc(Cl)c([N+](=O)[O-])c1	34	0.94
O=C(O)CCCCCCCNC(=O)c1c(O)cccc1O	42	1.12
O=C(O)CCCCCCCNC(=O)c1ccc([N+](=O)[O-])cc1	33	0.44
Cc1ccccc1C(=O)NCCCCCCCC(=O)O	25	0.45
O=C(O)CCCCCCCNC(=O)c1cccs1	22	0.9
O=C(O)CCCCCCCCCCCNC(=O)C/C=C/c1ccccc1	41	2.29

Compound	Mean peak APTT [1]	Log relative k' [2]
O=C(O)CCCCCCCNC(=O)c1ccc2ccccc2c1O	31	2.1
O=C(O)CCCCCCCCCCCNC(=O)c1ccccc1O	44	2.32
O=C(O)CCCCCCCNC(=O)c1cc(O)cc(O)c1	20	-0.06
O=C(O)CCCCCCCNC(=O)c1cc([N+](=O)[O-])ccc1Cl	23	0.25
O=C(O)CCCCCCCNC(=O)c1ccc(Br)cc1	60	0.76
O=C(O)CCCCCCCNC(=O)c1cccc(O)c1O	–	0.46
O=C(O)CCCCCCCNC(=O)c1ccccc1C(=O)O	23	-1
O=C(O)CCCCCCCCCCNC(=O)c1ccccc1O	51	1.88
O=C(O)CCCCCCCNC(=O)c1ccc(Cl)cc1O	94	1.43
O=C(O)CCCCCCCNC(=O)c1ccccc1O [SALCAPROZIC ACID]	125	0.68
O=C(O)CCCCCCCNC(=O)c1cccc(I)c1	39	1.05
O=C(O)CCCCNC(=O)c1ccccc1O	26	-0.18
Cc1cccc(C(=O)NCCCCCCCC(=O)O)c1O	27	1.23
O=C(O)CCCCCCCNC(=O)c1cccnc1O	22	0.9
O=C(O)CCCCCCNC(=O)c1ccccc1O	56	0.37
O=C(O)CCCCCCCNC(=O)c1ccccn1	23	-0.52
O=C(O)CCCCCCCNC(=O)Cc1ccccc1O	21	0.12
O=C(O)CCCCCCCNC(=O)C1CCCN1 (stereo not given)	25	-0.28
O=C(O)CCCCCNC(=O)c1ccccc1O	24	0.04
COc1ccccc1/C=C/CC(=O)NCCCCCCCCC(=O)O	56	0.89
O=C(O)CCCCCCCNC(=O)c1cccc(F)c1	35	0.29
O=C(O)CCCCCCCNC(=O)c1c(F)c(F)c(F)c(F)c1F	22	0.41
O=C(O)CCCCCCCNC(=O)c1ccccc1I	22	0.35

Compound	Mean peak APTT [1]	Log relative k' [2]
O=C(O)CCCCCCCNC(=O)c1ccccc1OC(F)(F)F	23	-0.64
O=C(O)CCCCCCCNC(=O)c1ccc([N+](=O)[O-])cc1O	36	1.11
O=C(O)CCNC(=O)c1ccccc1O	22	-0.63
O=C(O)CNC(=O)c1ccccc1O [SALICYLURIC ACID]	28	-0.68
Cc1ccc(O)c(C(=O)NCCCCCCCC(=O)O)c1	56	1.03
O=C(O)CCCCCCCNC(=O)c1ccccc1Br	21	0.24
O=C(O)CCCCCCCCNC(=O)c1ccccc1O	163	1.04
COc1cc([N+](=O)[O-])ccc1C(=O)NCCCCCCCC(=O)O	25	-0.55
O=C(O)CCCCCCCCCNC(=O)c1ccccc1O	153	1.43
O=C(O)CCCCCCCNC(=O)c1cc(Br)ccc1O	111	1.54
O=C(O)CCCCCCNC(=O)C/C=C/c1ccccc1	39	0.36
O=C(O)CCCCCCCNC(=O)c1ccccc1F	25	0.11
Nc1ccccc1C(=O)NCCCCCCCC(=O)O	24	0.02
O=C(O)CCCCCCCNC(=O)C1CCCCC1	34	0.15
O=C(O)CCCCCCCNC(=O)c1ccccc1Cl	23	0.18
COc1ccccc1C(=O)NCCCCCC(=O)O	27	-0.47
O=C(O)CCCCCCCNC(=O)c1ccc(F)cc1	31	0.23
COc1ccccc1C(=O)NCCCCCCCC(=O)O	26	0.33
COc1cc(Cl)ccc1C(=O)NCCCCCCCC(=O)O	75	0.79
O=C(O)CCCCCCCNC(=O)c1cc(Cl)ccc1O	56	0.81
O=C(O)CCCCCCCNC(=O)c1cc(O)ccc1O	25	0.51
COc1ccc(C(=O)NCCCCCCCC(=O)O)c(O)c1	76	0.92
